Reference: ChEMBL document CHEMBL4732105, “First orally bioavailable prodrug of proteolysis targeting chimera (PROTAC) degrades cyclin-dependent kinases 2/4/6 in vivo” (Eur J Med Chem, 2021)
Calls of active or inactive are those of the source. The calls are words filed in the database; no cut-off is given here.

Key:
[1] = test system: A-375; assay: Induction of apoptosis in human A-375 cells assessed as necrotic cells at 250 nM incubated for 48 hrs by Annexin V-FITC/PI staining based flow cytometry (reference value: 0.602%); assay type: functional
[2] = test system: A-375; assay: Induction of cell cycle arrest in human A-375 cells assessed as accumulation at G2 phase at 500 uM incubated for 48 hrs by propidium iodide staining based flow cytometry (reference value: 12.42%); assay type: functional
Method in brief: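 Tumor cells incubated 48 h in complete medium with compound or DMSO at various concentrations, stained with propidium iodide, and DNA content read by flow cytometry. G0/G1, S and G2/M fractions reported; mean ± SD, n = 3, Student's t-test.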

[3] = test system: A-375; assay: Inhibition of colony formation in human A-375 cells at 250 to 500 nM measured after 7 days by crystal violet staining based colony formation assay; assay type: functional, cell-based; details: dose 250-500 nM, time 7.0 day
Method in brief: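 Colony formation (long-term growth) assay in A375 and B16F10 cells under continuous compound exposure for 7 days, then clonogenic growth quantified. Mean ± SD, n = 3; Student's t-test.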

[4] = biological target: Protein cereblon/Cyclin-dependent kinase 6 (Mus musculus) (UniProt Q8C7D2+Q64261); assay: Protac activity at CRBN/CDK6 in mouse B16F10 cells assessed as induction of CDK6 protein degradation after 12 hrs by Western blot analysis; assay type: cell-based; details: B16-F10, dose 62.5-1000 nM
Method in brief: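 B16F10 and A375 cells treated with DMSO or serial dilutions of compound for 12 h (concentration series), or for the indicated times (time course). CDK2, CDK4 and CDK6 protein levels determined by western blot.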

Protein cereblon/Cyclin-dependent kinase 6 (Mus musculus), sequence (Q64261 whole entry, looked up): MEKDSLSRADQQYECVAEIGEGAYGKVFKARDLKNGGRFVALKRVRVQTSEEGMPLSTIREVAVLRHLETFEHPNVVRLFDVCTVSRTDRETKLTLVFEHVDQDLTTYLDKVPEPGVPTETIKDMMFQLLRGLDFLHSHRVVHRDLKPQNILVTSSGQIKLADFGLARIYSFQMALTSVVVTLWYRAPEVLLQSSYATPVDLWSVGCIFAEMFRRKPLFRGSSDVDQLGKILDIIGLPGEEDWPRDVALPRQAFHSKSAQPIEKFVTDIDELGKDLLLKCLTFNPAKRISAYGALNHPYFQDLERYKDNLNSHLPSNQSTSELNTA
Protein cereblon/Cyclin-dependent kinase 6 (Mus musculus), sequence (Q8C7D2 whole entry, looked up): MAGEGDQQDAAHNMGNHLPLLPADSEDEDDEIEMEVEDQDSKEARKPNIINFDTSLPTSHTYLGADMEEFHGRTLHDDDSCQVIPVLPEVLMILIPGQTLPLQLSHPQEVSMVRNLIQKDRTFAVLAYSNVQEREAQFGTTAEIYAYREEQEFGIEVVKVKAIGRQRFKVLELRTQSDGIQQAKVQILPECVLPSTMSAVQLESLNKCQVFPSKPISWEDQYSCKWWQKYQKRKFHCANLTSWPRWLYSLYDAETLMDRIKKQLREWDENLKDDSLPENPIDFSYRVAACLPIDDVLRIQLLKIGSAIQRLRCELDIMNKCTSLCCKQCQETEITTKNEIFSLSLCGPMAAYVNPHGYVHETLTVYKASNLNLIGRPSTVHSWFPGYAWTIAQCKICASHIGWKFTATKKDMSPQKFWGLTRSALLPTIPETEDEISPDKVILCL

Activity [4]: Dose-dependent effect
SMILES: CN(C)C(=O)c1cc2cnc(Nc3ccc(C(=O)NCCCCCCNc4cccc5c4C(=O)N(C4CCC(=O)NC4=O)C5=O)cc3)nc2n1C1CCCC1 (centres undefined)
Activity [1]: 0.144% | Activity [2]: 13.67% | inhibition [3]: Active
